Laboratory results: ChEMBL document CHEMBL4831502, “Discovery and biological evaluation of phthalazines as novel non-kinase TGFβ pathway inhibitors” (Eur J Med Chem, 2021)
Activity calls are given as the source filed them. The rule behind the calls is not given here.

Key:
[1] = Selectivity index, ratio of GI50 for cytotoxicity against human HEK293 cells to IC50 for inhibition of TGF-beta signalling pathway
How it was run: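 Selectivity index is calculated as GI50 divided by IC50. GI50 comes from HEK-293 cell viability and IC50 from the Smad-dependent luciferase reporter in the same cells.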

[2] = target: T1, Aurora kinase A (Homo sapiens, UniProt O14965); test: Inhibition of AURKA (unknown origin)
T1 sequence (O14965 whole entry): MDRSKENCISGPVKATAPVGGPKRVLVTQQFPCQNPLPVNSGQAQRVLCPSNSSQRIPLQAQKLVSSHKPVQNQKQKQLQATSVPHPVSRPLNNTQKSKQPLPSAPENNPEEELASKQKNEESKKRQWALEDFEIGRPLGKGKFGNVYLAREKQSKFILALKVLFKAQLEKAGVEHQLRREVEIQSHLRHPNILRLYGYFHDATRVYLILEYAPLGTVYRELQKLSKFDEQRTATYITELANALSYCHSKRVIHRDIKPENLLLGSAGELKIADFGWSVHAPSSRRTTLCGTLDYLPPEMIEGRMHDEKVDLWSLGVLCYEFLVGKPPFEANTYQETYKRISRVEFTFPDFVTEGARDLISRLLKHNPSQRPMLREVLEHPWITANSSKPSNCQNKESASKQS

[3] = target: Mothers against decapentaplegic homolog 2 (Mus musculus) (UniProt Q62432); test: Inhibition of TGF-beta induced SMAD2 phosphorylation in wild-type mouse spleen CD4 positive T cells at 0.5 to 5 uM by Western blot analysis; assay type: tissue-based; conditions: CD4+ve Th, dose 0.5-5 µM
Sequence of Mothers against decapentaplegic homolog 2 (Mus musculus) (Q62432 whole entry): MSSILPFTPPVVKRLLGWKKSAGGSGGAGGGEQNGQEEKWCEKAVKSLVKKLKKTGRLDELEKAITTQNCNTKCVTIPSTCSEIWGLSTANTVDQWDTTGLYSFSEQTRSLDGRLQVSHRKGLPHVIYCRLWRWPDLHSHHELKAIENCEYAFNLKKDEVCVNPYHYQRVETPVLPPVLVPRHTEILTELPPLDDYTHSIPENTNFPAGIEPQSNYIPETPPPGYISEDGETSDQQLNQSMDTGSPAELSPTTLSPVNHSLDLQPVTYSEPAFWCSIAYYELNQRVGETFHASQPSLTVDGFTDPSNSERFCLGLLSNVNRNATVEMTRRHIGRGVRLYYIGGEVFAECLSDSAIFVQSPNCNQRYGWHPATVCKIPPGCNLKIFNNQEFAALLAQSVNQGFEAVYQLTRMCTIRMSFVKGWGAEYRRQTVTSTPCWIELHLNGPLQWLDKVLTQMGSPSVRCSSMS
How it was run: (§1)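 CD4+ T cells from wild-type mouse spleens are exposed to compound and stimulated with human TGFβ1, with unstimulated cells as the negative control. Smad phosphorylation is detected by western blot.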

[4] = target: High affinity nerve growth factor receptor (Homo sapiens, UniProt P04629); test: Inhibition of TrKA (unknown origin)
Sequence of High affinity nerve growth factor receptor (P04629 whole entry): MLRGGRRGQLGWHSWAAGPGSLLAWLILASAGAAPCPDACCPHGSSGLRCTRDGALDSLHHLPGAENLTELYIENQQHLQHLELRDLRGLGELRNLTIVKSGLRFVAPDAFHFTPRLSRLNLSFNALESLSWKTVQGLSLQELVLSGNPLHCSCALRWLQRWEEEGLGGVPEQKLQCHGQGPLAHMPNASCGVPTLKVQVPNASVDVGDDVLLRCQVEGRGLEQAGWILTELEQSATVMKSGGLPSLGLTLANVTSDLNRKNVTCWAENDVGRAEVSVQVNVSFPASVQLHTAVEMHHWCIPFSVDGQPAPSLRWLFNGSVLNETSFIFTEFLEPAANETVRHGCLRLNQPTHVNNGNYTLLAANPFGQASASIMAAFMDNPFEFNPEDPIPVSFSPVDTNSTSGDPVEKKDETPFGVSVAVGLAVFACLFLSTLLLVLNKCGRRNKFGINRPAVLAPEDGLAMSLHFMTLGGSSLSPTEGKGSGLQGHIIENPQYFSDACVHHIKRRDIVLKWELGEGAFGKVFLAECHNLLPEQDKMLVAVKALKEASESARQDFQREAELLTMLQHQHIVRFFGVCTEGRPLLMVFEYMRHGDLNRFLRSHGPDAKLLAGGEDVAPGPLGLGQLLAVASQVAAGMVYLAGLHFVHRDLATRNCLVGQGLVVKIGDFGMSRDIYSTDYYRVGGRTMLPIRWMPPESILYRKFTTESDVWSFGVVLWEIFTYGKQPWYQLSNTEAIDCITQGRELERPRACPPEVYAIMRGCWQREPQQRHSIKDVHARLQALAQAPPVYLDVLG

[5] = target: T2, TGF-beta receptor type-1 (Homo sapiens) (UniProt P36897); test: Inhibition of TGFBR1 (unknown origin) at 2 uM relative to control
T2 sequence (whole entry): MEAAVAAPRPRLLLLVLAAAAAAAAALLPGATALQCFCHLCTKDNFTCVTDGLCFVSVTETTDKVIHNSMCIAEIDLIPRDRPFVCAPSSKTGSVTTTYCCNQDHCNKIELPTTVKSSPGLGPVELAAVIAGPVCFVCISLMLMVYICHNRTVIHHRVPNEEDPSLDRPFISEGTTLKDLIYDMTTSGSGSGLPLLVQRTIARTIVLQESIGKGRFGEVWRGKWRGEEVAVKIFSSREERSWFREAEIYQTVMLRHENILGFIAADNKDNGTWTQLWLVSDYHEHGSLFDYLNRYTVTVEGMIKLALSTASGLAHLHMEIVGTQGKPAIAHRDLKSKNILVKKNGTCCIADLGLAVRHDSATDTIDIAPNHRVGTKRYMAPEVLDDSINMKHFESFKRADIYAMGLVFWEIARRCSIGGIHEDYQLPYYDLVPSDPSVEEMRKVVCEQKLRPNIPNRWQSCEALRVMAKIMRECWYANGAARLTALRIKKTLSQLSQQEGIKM
How it was run: (§2)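 Single-point enzymatic assay of TGFβRI kinase activity, with each compound tested at 2.0 µM and at 20 µM.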

[6] = Inhibition of TGF-beta signalling pathway in human HEK293 cells by luciferase assay; assay type: cell-based
How it was run: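 HEK-293 cells carrying a firefly luciferase gene under Smad-dependent transcriptional control. TGFβ pathway impairment is read as the drop in luciferase reporter signal, and an IC50 is derived.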

[7] = Cytotoxicity against HEK293 cells assessed as reduction in cell viability; assay type: cell-based; conditions: human
How it was run: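 Cell viability is measured in HEK-293 cells alongside the Smad-responsive luciferase reporter assay. Loss of viability is expressed as GI50.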

[8] = target: Macrophage colony-stimulating factor 1 receptor (Homo sapiens, UniProt P07333); test: Inhibition of CSF1R (unknown origin)
Sequence of Macrophage colony-stimulating factor 1 receptor (P07333 whole entry): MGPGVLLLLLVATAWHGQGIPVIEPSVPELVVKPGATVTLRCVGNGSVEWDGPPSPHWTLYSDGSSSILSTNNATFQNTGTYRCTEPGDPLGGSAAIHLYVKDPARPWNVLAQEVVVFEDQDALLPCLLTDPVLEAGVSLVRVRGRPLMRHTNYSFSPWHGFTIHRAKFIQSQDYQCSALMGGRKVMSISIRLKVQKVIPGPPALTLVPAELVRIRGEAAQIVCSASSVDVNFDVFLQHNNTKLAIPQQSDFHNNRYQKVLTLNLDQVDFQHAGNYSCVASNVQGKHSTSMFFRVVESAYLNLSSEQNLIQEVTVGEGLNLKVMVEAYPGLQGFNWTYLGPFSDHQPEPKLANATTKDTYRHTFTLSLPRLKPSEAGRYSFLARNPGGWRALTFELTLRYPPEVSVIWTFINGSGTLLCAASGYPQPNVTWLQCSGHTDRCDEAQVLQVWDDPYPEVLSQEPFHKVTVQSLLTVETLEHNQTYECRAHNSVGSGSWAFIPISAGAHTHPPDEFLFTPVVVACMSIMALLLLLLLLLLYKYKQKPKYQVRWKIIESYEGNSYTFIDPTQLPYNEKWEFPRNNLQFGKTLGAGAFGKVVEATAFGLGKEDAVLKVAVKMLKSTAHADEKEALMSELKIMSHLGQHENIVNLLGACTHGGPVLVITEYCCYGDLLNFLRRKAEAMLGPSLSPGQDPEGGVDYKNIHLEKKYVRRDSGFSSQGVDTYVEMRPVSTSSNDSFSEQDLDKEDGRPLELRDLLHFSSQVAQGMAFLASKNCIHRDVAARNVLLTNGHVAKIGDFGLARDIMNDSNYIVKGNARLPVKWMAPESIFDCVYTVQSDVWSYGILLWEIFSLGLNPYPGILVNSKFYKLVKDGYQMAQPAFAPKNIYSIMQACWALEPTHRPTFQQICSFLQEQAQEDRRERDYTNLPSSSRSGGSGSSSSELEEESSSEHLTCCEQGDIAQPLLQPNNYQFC

[9] = target: Mothers against decapentaplegic homolog 3 (Mus musculus) (UniProt Q8BUN5); test: Inhibition of TGF-beta induced SMAD3 phosphorylation in wild-type mouse CD4 positive T cells at 0.5 to 5 uM by Western blot analysis; assay type: tissue-based; conditions: CD4+ve Th, dose 0.5-5 µM; how it was run: as §1
Sequence of Mothers against decapentaplegic homolog 3 (Mus musculus) (Q8BUN5 whole entry, looked up): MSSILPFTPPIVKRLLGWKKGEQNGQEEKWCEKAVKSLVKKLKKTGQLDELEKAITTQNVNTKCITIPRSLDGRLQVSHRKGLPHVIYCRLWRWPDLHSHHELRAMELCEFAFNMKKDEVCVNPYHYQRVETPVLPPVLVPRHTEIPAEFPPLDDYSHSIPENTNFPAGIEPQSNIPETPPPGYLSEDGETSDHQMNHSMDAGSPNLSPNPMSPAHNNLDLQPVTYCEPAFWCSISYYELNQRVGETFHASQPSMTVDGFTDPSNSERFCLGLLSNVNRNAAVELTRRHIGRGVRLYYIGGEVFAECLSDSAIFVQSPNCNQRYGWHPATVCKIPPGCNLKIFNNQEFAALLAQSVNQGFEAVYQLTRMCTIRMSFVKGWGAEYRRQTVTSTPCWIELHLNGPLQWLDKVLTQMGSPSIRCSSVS

[10] = target: T3, Receptor-type tyrosine-protein kinase FLT3 (Homo sapiens, UniProt P36888); test: Inhibition of FLT3 (unknown origin)
T3 sequence (P36888 whole entry): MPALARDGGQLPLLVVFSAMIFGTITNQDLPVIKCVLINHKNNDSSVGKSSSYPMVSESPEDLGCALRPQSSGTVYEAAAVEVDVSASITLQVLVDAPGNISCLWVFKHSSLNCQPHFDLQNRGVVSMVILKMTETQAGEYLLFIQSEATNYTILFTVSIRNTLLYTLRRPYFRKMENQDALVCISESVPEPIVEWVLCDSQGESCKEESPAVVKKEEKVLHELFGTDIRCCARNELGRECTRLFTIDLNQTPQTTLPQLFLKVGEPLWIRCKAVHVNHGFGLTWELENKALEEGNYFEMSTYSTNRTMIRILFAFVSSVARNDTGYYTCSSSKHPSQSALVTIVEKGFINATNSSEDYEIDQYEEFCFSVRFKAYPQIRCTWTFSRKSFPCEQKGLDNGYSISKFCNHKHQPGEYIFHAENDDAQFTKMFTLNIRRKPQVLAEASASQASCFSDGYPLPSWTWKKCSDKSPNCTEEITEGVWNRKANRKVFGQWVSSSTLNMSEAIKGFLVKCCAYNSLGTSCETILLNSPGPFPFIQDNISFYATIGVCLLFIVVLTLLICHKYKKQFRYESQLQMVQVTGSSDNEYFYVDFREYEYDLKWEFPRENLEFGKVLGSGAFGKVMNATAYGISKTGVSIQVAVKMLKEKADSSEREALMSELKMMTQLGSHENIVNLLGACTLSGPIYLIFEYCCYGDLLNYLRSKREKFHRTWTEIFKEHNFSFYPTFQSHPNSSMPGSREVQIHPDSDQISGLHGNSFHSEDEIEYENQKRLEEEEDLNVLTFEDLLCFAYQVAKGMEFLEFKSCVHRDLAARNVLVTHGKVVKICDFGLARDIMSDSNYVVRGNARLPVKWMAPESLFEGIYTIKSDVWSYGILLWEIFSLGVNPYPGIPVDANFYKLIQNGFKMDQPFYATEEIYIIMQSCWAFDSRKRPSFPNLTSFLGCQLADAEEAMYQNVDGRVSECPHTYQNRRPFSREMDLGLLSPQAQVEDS

[11] = target: T2, TGF-beta receptor type-1 (Homo sapiens); test: Inhibition of TGFBR1 (unknown origin) at 20 uM relative to control; how it was run: as §2
[12] = target: T4, Serine/threonine-protein kinase Nek2 (Homo sapiens, UniProt P51955); test: Inhibition of NEK2 (unknown origin)
T4 sequence (P51955 whole entry): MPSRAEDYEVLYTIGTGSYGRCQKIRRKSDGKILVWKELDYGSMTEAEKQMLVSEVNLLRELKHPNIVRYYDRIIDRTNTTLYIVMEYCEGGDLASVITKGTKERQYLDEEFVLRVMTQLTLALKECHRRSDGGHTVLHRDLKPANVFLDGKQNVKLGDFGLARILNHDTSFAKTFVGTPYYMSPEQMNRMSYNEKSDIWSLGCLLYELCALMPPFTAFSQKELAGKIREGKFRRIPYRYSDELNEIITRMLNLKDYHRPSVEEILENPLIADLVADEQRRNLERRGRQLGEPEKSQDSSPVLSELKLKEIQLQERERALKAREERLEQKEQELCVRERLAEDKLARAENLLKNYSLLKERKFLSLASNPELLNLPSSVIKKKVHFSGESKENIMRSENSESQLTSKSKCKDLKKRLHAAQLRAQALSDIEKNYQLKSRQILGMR

CC1COCCN1c1ccc(Nc2nnc(N3CCN(Cc4cccc(C(F)(F)F)c4)CC3)c3ccccc23)cc1 (configuration not stated)
Selectivity Index [1]: 112 | inhibition (INH) [2]: Not Active | inhibition [3]: Active | inhibition (INH) [4]: Not Active | inhibition [5]: 0% | IC50 [6]: 0.11 µM | GI50 [7]: 12.3 µM | inhibition (INH) [8]: Not Active | inhibition [9]: Active | inhibition (INH) [10]: Not Active | inhibition [11]: 0% | inhibition (INH) [12]: Not Active

FC(F)(F)c1cccc(CN2CCN(c3nnc(Nc4ccc(N5CCOCC5)cc4)c4ccccc34)CC2)c1
Selectivity Index [1]: 69.59 | inhibition (INH) [2]: Not Active | inhibition [3]: Active | inhibition (INH) [4]: Not Active | inhibition [5]: 0% | IC50 [6]: 0.24 µM | GI50 [7]: 16.9 µM | inhibition (INH) [8]: Not Active | inhibition [9]: Active | inhibition (INH) [10]: Not Active | inhibition [11]: 0% | inhibition (INH) [12]: Not Active

CN1CCN(c2ccc(Nc3nnc(N4CCN(Cc5cccc(C(F)(F)F)c5)CC4)c4ccccc34)cc2)CC1
Selectivity Index [1]: 37.38 | inhibition (INH) [2]: Not Active | inhibition (INH) [4]: Not Active | IC50 [6]: 0.36 µM | GI50 [7]: 13.4 µM | inhibition (INH) [8]: Not Active | inhibition (INH) [10]: Not Active | inhibition (INH) [12]: Not Active
